The text below walks through data of ChEMBL document CHEMBL4229483, “Synthesis and evaluation of an orally available "Y"-shaped biaryl peroxisome proliferator-activated receptor δ agonist” (Bioorg Med Chem, 2018).

Series [1] has as its target T1, Peroxisome proliferator-activated receptor alpha (Homo sapiens, UniProt Q07869).
T1 sequence (Q07869 whole entry): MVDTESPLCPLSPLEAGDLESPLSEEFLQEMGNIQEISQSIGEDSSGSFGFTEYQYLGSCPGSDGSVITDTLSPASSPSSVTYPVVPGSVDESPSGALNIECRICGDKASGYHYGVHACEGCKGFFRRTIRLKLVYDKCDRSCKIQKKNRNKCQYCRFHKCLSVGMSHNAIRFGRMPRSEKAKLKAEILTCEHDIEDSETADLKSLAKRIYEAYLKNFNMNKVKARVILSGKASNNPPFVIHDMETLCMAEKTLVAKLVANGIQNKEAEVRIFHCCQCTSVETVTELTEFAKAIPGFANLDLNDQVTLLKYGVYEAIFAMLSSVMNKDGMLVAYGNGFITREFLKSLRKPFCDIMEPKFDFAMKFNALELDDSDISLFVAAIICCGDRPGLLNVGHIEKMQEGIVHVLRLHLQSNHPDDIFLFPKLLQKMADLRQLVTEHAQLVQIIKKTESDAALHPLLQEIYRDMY
In words: Transactivation of human PPARalpha expressed in monkey CV-1 cells coexpressing TK-PPRE-Luc after 24 hrs by luciferase reporter gene assay. In kind it is cell-based.

In series [2] the target is T2, Peroxisome proliferator-activated receptor gamma (Homo sapiens, UniProt P37231).
T2 sequence (P37231 whole entry): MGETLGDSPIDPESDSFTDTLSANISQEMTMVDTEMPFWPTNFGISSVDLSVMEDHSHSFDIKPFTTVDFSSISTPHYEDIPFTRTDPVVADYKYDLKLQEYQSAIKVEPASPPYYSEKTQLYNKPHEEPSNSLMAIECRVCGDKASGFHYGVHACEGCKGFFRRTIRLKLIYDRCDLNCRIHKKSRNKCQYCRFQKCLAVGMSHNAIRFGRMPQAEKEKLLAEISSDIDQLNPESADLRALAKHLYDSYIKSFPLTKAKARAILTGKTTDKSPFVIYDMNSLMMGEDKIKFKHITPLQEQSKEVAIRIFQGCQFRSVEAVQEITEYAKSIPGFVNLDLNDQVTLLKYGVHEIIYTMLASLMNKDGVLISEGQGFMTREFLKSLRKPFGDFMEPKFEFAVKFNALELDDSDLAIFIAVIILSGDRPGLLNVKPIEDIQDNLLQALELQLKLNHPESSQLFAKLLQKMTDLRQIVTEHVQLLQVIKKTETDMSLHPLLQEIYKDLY
Description: Transactivation of human PPARgamma expressed in monkey CV-1 cells coexpressing TK-PPRE-Luc after 24 hrs by luciferase reporter gene assay. It is filed as cell-based.

The target in another series is T3, CYP1A2 (Homo sapiens, UniProt P05177).
T3 sequence (P05177 whole entry): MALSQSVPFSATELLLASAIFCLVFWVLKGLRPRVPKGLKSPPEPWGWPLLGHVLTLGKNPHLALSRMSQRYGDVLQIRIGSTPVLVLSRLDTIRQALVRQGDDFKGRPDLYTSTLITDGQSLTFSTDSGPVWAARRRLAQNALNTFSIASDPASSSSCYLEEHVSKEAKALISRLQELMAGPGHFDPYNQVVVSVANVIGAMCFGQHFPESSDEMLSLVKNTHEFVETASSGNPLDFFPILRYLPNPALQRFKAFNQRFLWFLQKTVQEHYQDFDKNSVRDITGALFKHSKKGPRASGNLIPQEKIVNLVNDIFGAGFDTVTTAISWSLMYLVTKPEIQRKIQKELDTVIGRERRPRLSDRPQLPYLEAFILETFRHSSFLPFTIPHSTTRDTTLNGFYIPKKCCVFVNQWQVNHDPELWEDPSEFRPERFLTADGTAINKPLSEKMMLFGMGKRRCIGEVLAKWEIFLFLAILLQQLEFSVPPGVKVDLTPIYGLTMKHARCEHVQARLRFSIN
Description: Inhibition of phenacetin O-deethylase activity of CYP1A2 in human liver microsomes at 10 uM preincubated for 5 mins followed by NADPH addition measured after 15 mins by LC-MS/MS analysis. It is filed as ADME. The conditions noted are these: probe phenacetin (O-deethylation). Summed up: (§1)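 Compound incubated with liver microsomes and isotype-specific CYP substrates for 15 min. Activity expressed as percent inhibition relative to incubation without compound. Values are means of duplicates.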

Another series addresses CYP2C9 (Homo sapiens, UniProt P11712). Description: Inhibition of tolbutamide 4-hydroxylase activity of CYP2C9 in human liver microsomes at 10 uM preincubated for 5 mins followed by NADPH addition measured after 15 mins by LC-MS/MS analysis. In kind it is ADME. To be noted: probe tolbutamide (4-hydroxylation). Summed up: as §1
In general terms: Liver microsomes are a subcellular fraction often used to study metabolism.

For a further series, the target named is CYP2C19 (Homo sapiens, UniProt P33261). In words: Inhibition of S-mephenytoin 4-hydroxylase activity of CYP2C19 in human liver microsomes at 10 uM preincubated for 5 mins followed by NADPH addition measured after 15 mins by LC-MS/MS analysis. It is filed as ADME. The conditions noted are these: probe S-mephenytoin (4-hydroxylation). Summed up:
as §1

For a further series, the target named is CYP2D6 (Homo sapiens, UniProt P10635). In words: Inhibition of dextromethorphan O-demethylase activity of CYP2D6 in human liver microsomes at 10 uM preincubated for 5 mins followed by NADPH addition measured after 15 mins by LC-MS/MS analysis. In kind it is ADME. To be noted: probe dextromethorphan (O-demethylation). A digest of the protocol: as §1
Sequence of CYP2D6 (P10635 whole entry): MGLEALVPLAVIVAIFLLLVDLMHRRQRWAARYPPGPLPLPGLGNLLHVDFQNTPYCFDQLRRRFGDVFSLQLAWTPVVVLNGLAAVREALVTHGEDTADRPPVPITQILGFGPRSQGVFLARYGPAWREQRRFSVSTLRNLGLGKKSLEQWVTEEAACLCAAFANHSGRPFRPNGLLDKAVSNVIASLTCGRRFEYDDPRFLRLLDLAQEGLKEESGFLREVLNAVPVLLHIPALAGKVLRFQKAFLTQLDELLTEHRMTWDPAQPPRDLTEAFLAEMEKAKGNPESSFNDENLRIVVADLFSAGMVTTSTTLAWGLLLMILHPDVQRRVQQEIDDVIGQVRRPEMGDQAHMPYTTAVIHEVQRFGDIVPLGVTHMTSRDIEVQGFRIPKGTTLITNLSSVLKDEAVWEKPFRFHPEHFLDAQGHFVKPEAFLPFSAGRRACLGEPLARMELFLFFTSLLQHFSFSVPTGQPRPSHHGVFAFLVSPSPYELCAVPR
Another series has as its target CYP3A4 (Homo sapiens, UniProt P08684). Description: Inhibition of midazolam 1'-hydroxylase activity of CYP3A4 in human liver microsomes at 10 uM preincubated for 5 mins followed by NADPH addition measured after 15 mins by LC-MS/MS analysis. To be noted: probe midazolam (1'-hydroxylation). In kind it is ADME. Summed up:
as §1

Series [3] is described as follows: Metabolic stability in human liver microsomes assessed as parent compound remaining at 1 uM after 30 mins in presence of NADPH by LC-MS/MS analysis. In kind it is ADME, microsome. To be noted: read-out: Stability. A digest of the protocol:
(§2)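 Compound incubated with liver microsomes for 30 min. Percentage of parent remaining quantified by LC-MS/MS. Means of duplicate determinations.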

A short description of series [4]: Metabolic stability in dog liver microsomes assessed as parent compound remaining at 1 uM after 30 mins in presence of NADPH by LC-MS/MS analysis. In kind it is ADME, Canis lupus familiaris, microsome. To be noted: read-out: Stability. A digest of the protocol:
as §2

A short description of series [5]: Metabolic stability in rat liver microsomes assessed as parent compound remaining at 1 uM after 30 mins in presence of NADPH by LC-MS/MS analysis. In kind it is ADME, microsome. The conditions noted are these: read-out: Stability. Summed up: as §2
Series [6] in a line: Metabolic stability in mouse liver microsomes assessed as parent compound remaining at 1 uM after 30 mins in presence of NADPH by LC-MS/MS analysis. In kind it is ADME, microsome. The conditions noted are these: read-out: Stability. Summed up: as §2
A short description of series [7]: Permeability of the compound at 10 uM at pH 7.4 after 5 hrs by PAMPA. The conditions noted are these: read-out: permeability. It is filed as ADME. Summed up:
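PAMPA. Effective permeability calculated after 5 h. Values are the mean of four determinations.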
In general terms: The PAMPA barrier holds no transporters, so it reflects passive diffusion.

In series [8] the target is Voltage-gated inwardly rectifying potassium channel KCNH2 (Homo sapiens, UniProt Q12809). Description: Inhibition of human ERG after 4 hrs by fluorescence polarization assay. A digest of the protocol:
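hERG channel binding measured by a fluorescence polarization (Predictor) assay. IC50 obtained by four-parameter non-linear regression.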
On the technique in general: Polarisation of emitted light reports the rotation of a fluorescent probe.

Series [9] can be described thus: Total AUC in Sprague-Dawley rat at 1 mg/kg, iv by LC-MS/MS analysis. Details: dose 1 mg/kg, route intravenous, time AUCmax. In kind it is ADME, organism-based. To be noted: in vivo. A digest of the protocol: (§3)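 Rats (n = 4) given 1 mg/kg iv. Vehicle: ethanol 10%, DMSO 10%, Cremophor EL 10%, water 50%, PEG400 30%. Parameters calculated from composite mean plasma concentration–time data, reported as mean ± SD.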

Series [10] in a line: Clearance in Sprague-Dawley rat at 1 mg/kg, iv by LC-MS/MS analysis. To be noted: in vivo. In kind it is ADME, organism-based. A digest of the protocol: as §3
Series [11] is described as follows: Volume of distribution at steady state in Sprague-Dawley rat at 1 mg/kg, iv by LC-MS/MS analysis. In kind it is ADME, organism-based. The conditions noted are these: in vivo, read-out: Vdss. A digest of the protocol: as §3
Series [12] can be described thus: Half life in Sprague-Dawley rat at 1 mg/kg, iv by LC-MS/MS analysis. In kind it is ADME, organism-based. To be noted: in vivo. A digest of the protocol:
as §3

Series [13] in a line: Cmax in Sprague-Dawley rat at 10 mg/kg, po by LC-MS/MS analysis. It is filed as ADME, organism-based. Details: dose 10 mg/kg, route oral. The conditions noted are these: in vivo. Summed up:
(§4)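 Formulation: ethanol 10%, DMSO 10%, Cremophor EL 10%, […], PEG400 30%. PK parameters taken from composite mean plasma concentration–time profiles, given as mean ± SD.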

A short description of series [14]: Tmax in Sprague-Dawley rat at 10 mg/kg, po by LC-MS/MS analysis. It is filed as ADME, organism-based. To be noted: in vivo. Summed up:
as §4

The nature of series [15]: Total AUC in Sprague-Dawley rat at 10 mg/kg, po by LC-MS/MS analysis. It is filed as ADME, organism-based. Details: dose 10 mg/kg, route oral, time AUCmax. To be noted: in vivo. Summed up: as §4
Series [16] can be described thus: Oral bioavailability in Sprague-Dawley rat at 10 mg/kg by LC-MS/MS analysis. In kind it is ADME, organism-based. The conditions noted are these: in vivo. Summed up: as §4

Sequence of CYP3A4 (P08684 whole entry): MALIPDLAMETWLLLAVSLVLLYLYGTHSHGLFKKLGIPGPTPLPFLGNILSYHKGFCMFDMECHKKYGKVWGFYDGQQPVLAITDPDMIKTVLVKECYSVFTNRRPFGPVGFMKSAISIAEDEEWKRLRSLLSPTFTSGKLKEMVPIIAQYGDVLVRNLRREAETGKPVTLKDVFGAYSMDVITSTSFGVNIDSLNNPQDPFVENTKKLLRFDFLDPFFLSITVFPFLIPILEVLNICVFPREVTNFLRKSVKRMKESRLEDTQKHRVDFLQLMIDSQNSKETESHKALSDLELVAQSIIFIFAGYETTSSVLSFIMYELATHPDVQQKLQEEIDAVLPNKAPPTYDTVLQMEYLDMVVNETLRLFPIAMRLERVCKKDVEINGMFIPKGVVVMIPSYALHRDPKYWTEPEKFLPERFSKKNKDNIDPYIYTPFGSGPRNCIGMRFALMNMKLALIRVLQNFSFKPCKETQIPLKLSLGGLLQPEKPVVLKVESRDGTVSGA
Sequence of CYP2C9 (P11712 whole entry): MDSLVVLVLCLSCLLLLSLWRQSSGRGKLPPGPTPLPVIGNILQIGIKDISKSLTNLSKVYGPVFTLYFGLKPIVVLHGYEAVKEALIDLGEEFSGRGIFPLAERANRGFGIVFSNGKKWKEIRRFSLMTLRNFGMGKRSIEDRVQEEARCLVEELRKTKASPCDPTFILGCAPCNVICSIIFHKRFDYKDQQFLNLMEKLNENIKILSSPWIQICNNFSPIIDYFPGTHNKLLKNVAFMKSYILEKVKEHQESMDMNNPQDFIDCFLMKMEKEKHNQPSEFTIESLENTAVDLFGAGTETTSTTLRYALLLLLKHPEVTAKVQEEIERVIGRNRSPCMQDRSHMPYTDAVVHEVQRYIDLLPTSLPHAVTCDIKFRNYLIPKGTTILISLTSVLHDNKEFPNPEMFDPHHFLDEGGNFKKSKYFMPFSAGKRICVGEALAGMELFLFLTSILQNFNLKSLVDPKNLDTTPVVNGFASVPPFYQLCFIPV
Sequence of CYP2C19 (P33261 whole entry): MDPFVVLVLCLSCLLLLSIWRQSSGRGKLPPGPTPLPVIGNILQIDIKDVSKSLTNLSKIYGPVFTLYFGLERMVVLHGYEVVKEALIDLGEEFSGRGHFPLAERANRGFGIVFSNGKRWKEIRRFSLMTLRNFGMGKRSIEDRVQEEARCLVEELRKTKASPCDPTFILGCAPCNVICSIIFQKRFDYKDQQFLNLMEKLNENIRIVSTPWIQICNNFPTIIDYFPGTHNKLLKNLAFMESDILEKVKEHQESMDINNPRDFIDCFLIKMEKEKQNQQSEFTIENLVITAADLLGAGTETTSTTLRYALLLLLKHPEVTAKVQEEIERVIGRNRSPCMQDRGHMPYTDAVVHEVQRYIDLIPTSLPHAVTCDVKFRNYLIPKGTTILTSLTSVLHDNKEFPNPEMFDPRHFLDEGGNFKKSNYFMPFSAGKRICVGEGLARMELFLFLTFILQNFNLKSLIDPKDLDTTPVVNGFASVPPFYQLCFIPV
Sequence of Voltage-gated inwardly rectifying potassium channel KCNH2 (Q12809 whole entry): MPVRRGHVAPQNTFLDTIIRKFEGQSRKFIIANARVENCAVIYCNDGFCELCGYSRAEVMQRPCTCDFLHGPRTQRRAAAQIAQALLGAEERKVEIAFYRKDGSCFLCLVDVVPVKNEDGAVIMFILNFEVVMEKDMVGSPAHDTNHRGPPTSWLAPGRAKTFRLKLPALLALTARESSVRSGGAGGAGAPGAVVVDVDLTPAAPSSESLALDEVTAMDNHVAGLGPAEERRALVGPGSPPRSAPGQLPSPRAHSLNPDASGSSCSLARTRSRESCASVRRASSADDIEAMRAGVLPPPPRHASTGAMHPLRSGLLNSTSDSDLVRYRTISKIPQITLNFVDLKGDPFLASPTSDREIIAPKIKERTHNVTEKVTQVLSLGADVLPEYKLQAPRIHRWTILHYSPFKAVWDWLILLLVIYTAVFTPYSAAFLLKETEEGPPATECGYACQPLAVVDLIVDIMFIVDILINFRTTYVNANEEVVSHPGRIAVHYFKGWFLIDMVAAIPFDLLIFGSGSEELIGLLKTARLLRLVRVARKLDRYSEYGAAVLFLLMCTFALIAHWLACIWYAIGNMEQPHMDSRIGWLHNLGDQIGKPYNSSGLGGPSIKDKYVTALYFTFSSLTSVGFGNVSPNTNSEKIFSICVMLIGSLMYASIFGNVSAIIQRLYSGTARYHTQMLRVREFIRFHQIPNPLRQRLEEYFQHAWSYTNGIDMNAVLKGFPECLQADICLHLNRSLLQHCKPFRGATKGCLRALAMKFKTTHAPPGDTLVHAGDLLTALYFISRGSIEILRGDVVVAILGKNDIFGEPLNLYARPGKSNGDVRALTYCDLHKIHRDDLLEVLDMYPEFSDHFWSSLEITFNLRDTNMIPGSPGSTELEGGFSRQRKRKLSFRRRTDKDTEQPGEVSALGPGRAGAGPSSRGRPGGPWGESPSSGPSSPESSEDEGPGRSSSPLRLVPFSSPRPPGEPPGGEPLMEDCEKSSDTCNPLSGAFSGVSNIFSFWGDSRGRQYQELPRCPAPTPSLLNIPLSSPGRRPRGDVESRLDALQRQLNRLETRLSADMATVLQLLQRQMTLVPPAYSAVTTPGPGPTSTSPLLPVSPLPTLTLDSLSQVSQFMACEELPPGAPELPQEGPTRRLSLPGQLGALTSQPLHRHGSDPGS

Take `Cc1cc(SC(Cc2ccccc2)c2ccc(-c3ccc(C(F)(F)F)cc3)cc2)ccc1OCC(=O)O` (stereo unspecified): the EC50 in series [1] and in series [2] was over 10 µM in each case. The inhibition at 0.25 h, 10 µM is 1.5% at CYP1A2; 35.5% against CYP2C9; 4.3% on CYP2C19; 0% at CYP2D6; 7.3% on CYP3A4. Moreover, the remaining at 0.5 h, 1 µM in series [3] was 99.8%; in [4], over 100%; in [5], over 100%; in [6] it was over 100%. For the same compound, the Papp at 5 h, 10 µM in [7] came out at 9.54 ×10⁻⁶ cm/s. The compound also came in with an IC50 in series [8] of over 10 µM. Further, the figures for the AUC in series [9] and in [15] were 3830 ng·h/mL and 12500 ng·h/mL, respectively. The clearance in series [10] was found to be 4 mL/min/kg. Besides, in series [11], the Vd amounted to 1 L/kg. This compound showed a half-life in series [12] of 3.6 h. Further, the highest concentration (Cmax) in series [13] was 2320 ng/mL. In [14], the Tmax came to 4.5 h. This compound came in with a bioavailability in series [16] of 32.6%.

As a reminder, the EC50 is the midpoint of the concentration-response curve. By inhibition is commonly meant the change of the read-out against control, counted positive when it falls. Broadly, the IC50 is the midpoint of a concentration-inhibition curve. A word on the AUC: it is concentration integrated over time. One may read the clearance as the rate of elimination divided by the concentration. The term half-life denotes the time needed for the level to fall by half in the phase considered. The term Cmax denotes the highest concentration seen after dosing. As a reminder, the Tmax is the time from dosing to the highest level. As usually defined, the bioavailability is the share of a dose that reaches the circulation, judged against a reference dose that is usually intravenous.
